From publication PMC4277207 (ChemMedChem, 2014) come the findings set out here.

The subject of data set [1] is D2-like receptor (D2, D3, and D4). Description: [3H]spiperone binding assay, rat striatal. As to conditions: ratio of Ki values, rat brain preparation. The essentials:
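The D2-like assay used [3H]spiperone at 0.2 nM on caudate-putamen membranes at 1.5 mg o.w.w./mL, in agonist-optimised Tris-HCl/KCl/MgCl2/CaCl2 buffer at pH 7.4. Nonspecific binding was set with 1 μM (+)-butaclamol, and KD was 0.4 nM. For two-site curves, the high-affinity Ki is reported. […] Values are means of 3–6 determinations.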

Data set [2] has as its system D1-like receptor (D1 and D5). Description: [3H]SCH 23390 binding assay, rat striatal membranes. As to conditions: ratio of Ki values, rat brain preparation.
Data set [3] is classed as in vitro ADME.

Where two headings read alike, the source gives them in different places.

Consider `CCCN(CCC1(O)CC(NC(=O)c2ccccc2OC)C1)[C@H]1CCc2nc(N)sc2C1` (stereo in doubt) [Compound 19, N-(cis-3-(2-(((S)-2-Amino-4,5,6,7-tetrahydrobenzo[d]thiazol-6-yl)(propyl)amino)-ethyl)-3-hydroxycyclobutyl)-2-methoxybenzamide], for which the “Selectivity D2-like/D3” value in data set [1] is recorded as 160. Also, in data set [2], the “Selectivity D1-like/D3” value is given as 44,500.
With `CCCN(CCC1(O)CC(NS(=O)(=O)c2ccccc2)C1)[C@H]1CCc2nc(N)sc2C1` (stereo in doubt) [Compound 24, N-(cis-3-(2-(((S)-2-Amino-4,5,6,7-tetrahydrobenzo[d]thiazol-6-yl)(propyl)amino)-ethyl)-3-hydroxycyclobutyl)benzenesulfonamide], the “Selectivity D2-like/D3” value in data set [1] worked out at 42. Moreover, the “Selectivity D1-like/D3” value in data set [2] is 30,000.
For `CCCN(CC[C@]1(O)C[C@@H](NS(=O)(=O)c2cccc(Cl)c2)C1)[C@H]1CCc2nc(N)sc2C1` (relative stereo) [Compound 29, N-(cis-3-(2-(((S)-2-Amino-4,5,6,7-tetrahydrobenzo[d]thiazol-6-yl)(propyl)amino)-ethyl)-3-hydroxycyclobutyl)-3-chlorobenzenesulfonamide], the “Selectivity D2-like/D3” value in data set [1] is given as 28. Besides, the “Selectivity D1-like/D3” value in data set [2] is reported as 27,200.
With `CCCN(CCC1(O)CC(NS(=O)(=O)c2ccc(F)c(F)c2)C1)[C@H]1CCc2nc(N)sc2C1` (stereo in doubt) [Compound 35, N-(cis-3-(2-(((S)-2-Amino-4,5,6,7-tetrahydrobenzo[d]thiazol-6-yl)(propyl)amino)-ethyl)-3-hydroxycyclobutyl)-3,4-difluorobenzenesulfonamide], the “Selectivity D2-like/D3” value in data set [1] is 19. Also, in data set [2], the “Selectivity D1-like/D3” value is on record as 24,516.
For `CCCN(CCC1(O)CC(NS(=O)(=O)c2ccccc2F)C1)[C@H]1CCc2nc(N)sc2C1` (stereo in doubt) [Compound 31, N-(cis-3-(2-(((S)-2-Amino-4,5,6,7-tetrahydrobenzo[d]thiazol-6-yl)(propyl)amino)-ethyl)-3-hydroxycyclobutyl)-2-fluorobenzenesulfonamide] the same measures were 614 and 109,000.
On to `CCCN(CCC1(O)CC(NC(=O)c2ccc(Cl)cc2)C1)[C@H]1CCc2nc(N)sc2C1` (stereo in doubt) [Compound 14, N-(cis-3-(2-(((S)-2-Amino-4,5,6,7-tetrahydrobenzo[d]thiazol-6-yl)(propyl)amino)-ethyl)-3-hydroxycyclobutyl)-4-chlorobenzamide], for which, in data set [1], the “Selectivity D2-like/D3” value worked out at 157. In data set [2], the “Selectivity D1-like/D3” value is 9,751.
For `CCCN(CCC1(O)CC(NC(=O)c2ccccc2Cl)C1)[C@H]1CCc2nc(N)sc2C1` (stereo in doubt) [Compound 12, N-(cis-3-(2-(((S)-2-Amino-4,5,6,7-tetrahydrobenzo[d]thiazol-6-yl)(propyl)amino)-ethyl)-3-hydroxycyclobutyl)-2-chlorobenzamide], in data set [1], the “Selectivity D2-like/D3” value was determined as 117. For the same compound, the “Selectivity D1-like/D3” value in data set [2] is recorded as 80,161.
As for `CCCN(CCC1(O)CC(NS(=O)(=O)c2ccc(Cl)cc2)C1)[C@H]1CCc2nc(N)sc2C1` (stereo in doubt) [Compound 30, N-(cis-3-(2-(((S)-2-Amino-4,5,6,7-tetrahydrobenzo[d]thiazol-6-yl)(propyl)amino)-ethyl)-3-hydroxycyclobutyl)-4-chlorobenzenesulfonamide], the “Selectivity D2-like/D3” value in data set [1] is recorded as 205. Further, the “Selectivity D1-like/D3” value in data set [2] is given as 17,654.
In the case of `CCCN(CCC1(O)CC(NC(=O)c2ccc3ccccc3c2)C1)[C@H]1CCc2nc(N)sc2C1` (stereo partly shown) [Compound 3], the “Percentage remaining of compounds in human liver microsomes” value in data set [3] (0 h) was 100%; in data set [3] (5 min), 79.2%; in data set [3] (10 min), 49.9%; in data set [3] (0.25 h), 34.9%; in data set [3] (0.5 h), 11.7%; in data set [3] (1 h), 2.1%.
